# Reference: ChEMBL document CHEMBL2390947, “New insight into adenosine receptors selectivity derived from a novel series of [5-substituted-4-phenyl-1,3-thiazol-2-yl] benzamides and furamides” (Eur J Med Chem, 2013)
# Biological target: Adenosine receptor A2a (Homo sapiens, UniProt P29274)
# Assay: Displacement of [3H]NECA from human adenosine A2A receptor expressed in CHO cells
# Assay type: cell-based
# Procedure, shortened: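 Membranes prepared from stably transfected CHO cells expressing human A2A receptor by two-step centrifugation (1000 × g, then 100,000 × g), frozen and kept at -80 °C. Competition against 30 nM [3H]NECA, with 100 µM R-PIA for non-specific binding. Ki obtained by competition-curve fitting.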
# Sequence of Adenosine receptor A2a (P29274 whole entry): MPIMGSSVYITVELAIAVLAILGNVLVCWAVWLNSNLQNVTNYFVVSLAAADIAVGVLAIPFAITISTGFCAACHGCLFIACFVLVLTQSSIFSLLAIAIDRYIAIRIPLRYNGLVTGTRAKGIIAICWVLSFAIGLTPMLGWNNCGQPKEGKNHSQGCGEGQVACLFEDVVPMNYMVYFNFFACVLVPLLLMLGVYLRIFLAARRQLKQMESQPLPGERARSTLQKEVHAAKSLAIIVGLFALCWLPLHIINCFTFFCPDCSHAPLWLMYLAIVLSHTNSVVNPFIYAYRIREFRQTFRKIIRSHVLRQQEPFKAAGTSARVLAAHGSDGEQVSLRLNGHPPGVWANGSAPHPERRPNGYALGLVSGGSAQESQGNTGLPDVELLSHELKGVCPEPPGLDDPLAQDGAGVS
row,Structure (SMILES),Ki [nM]
1,O=C(Nc1nc(-c2ccccc2)c(C(=O)c2cccnc2)s1)c1ccco1,552
2,CN(C)c1nc(N)nc(-c2sc(NC(=O)c3ccccc3)nc2-c2ccccc2)n1,327
3,O=C(Nc1nc(-c2ccccc2)c(-c2ccccn2)s1)c1ccco1,193
4,COc1ccc(C(=O)Nc2nc(-c3ccccc3)c(-c3nc(N)nc(N(C)C)n3)s2)cc1,2010
5,COc1ccc(C(=O)Nc2nc(-c3ccccc3)c(C(=O)c3cccnc3)s2)cc1,> 10000

# Second part, the compound after the results:
row,Ki [nM],Structure (SMILES)
1,> 10000,Nc1nc(-c2sc(NC(=O)c3ccccc3)nc2-c2ccccc2)nc2sc3c(c12)CCCC3
2,> 30000,Cc1ccc(C(=O)Nc2nc(-c3ccccc3)c(-c3nc(N)c4c(C)c(C)sc4n3)s2)cc1
3,> 30000,COc1ccc(C(=O)Nc2nc(-c3ccccc3)c(-c3nc(N)c4c(C)c(C)sc4n3)s2)cc1
4,> 10000,COc1ccc(C(=O)Nc2nc(-c3ccccc3)c(-c3nc(N)c4c5c(sc4n3)CCCC5)s2)cc1
5,> 10000,Cc1ccc(C(=O)Nc2nc(-c3ccccc3)c(-c3nc(N)c4c5c(sc4n3)CCCC5)s2)cc1

# Biological target: T1, Adenosine receptor A3 (Homo sapiens, UniProt P0DMS8)
# T1 sequence (P0DMS8 whole entry): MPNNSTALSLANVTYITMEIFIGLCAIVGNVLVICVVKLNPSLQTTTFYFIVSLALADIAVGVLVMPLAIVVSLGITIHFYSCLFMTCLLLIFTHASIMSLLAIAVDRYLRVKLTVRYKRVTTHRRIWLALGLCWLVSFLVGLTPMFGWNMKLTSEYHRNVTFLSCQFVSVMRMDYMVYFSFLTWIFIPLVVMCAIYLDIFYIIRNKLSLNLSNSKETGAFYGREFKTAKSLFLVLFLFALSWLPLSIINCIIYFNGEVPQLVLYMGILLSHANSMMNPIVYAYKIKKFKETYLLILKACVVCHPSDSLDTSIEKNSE
# Assay: Displacement of [3H]HEMADO from human adenosine A3 receptor expressed in CHO cells
# Assay type: cell-based
# Procedure, shortened: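 Human A3 receptor binding in membranes from stably transfected CHO cells (low-speed then 100,000 × g pellet, stored at -80 °C). Radioligand was the agonist [3H]HEMADO at 1 nM; non-specific binding measured with 100 µM R-PIA. Ki values derived from competition experiments.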
row,Structure (SMILES),Ki [nM]
1,O=C(Nc1nc(-c2ccccc2)c(C(=O)c2cccnc2)s1)c1ccco1,1870
2,CN(C)c1nc(N)nc(-c2sc(NC(=O)c3ccccc3)nc2-c2ccccc2)n1,567
3,O=C(Nc1nc(-c2ccccc2)c(-c2ccccn2)s1)c1ccco1,2040
4,COc1ccc(C(=O)Nc2nc(-c3ccccc3)c(-c3nc(N)nc(N(C)C)n3)s2)cc1,2640
5,COc1ccc(C(=O)Nc2nc(-c3ccccc3)c(C(=O)c3cccnc3)s2)cc1,> 10000

# Continued, values first:
row,Ki [nM],Structure (SMILES)
1,> 10000,Nc1nc(-c2sc(NC(=O)c3ccccc3)nc2-c2ccccc2)nc2sc3c(c12)CCCC3
2,1380,Cc1ccc(C(=O)Nc2nc(-c3ccccc3)c(-c3nc(N)c4c(C)c(C)sc4n3)s2)cc1
3,2470,COc1ccc(C(=O)Nc2nc(-c3ccccc3)c(-c3nc(N)c4c(C)c(C)sc4n3)s2)cc1
4,> 10000,COc1ccc(C(=O)Nc2nc(-c3ccccc3)c(-c3nc(N)c4c5c(sc4n3)CCCC5)s2)cc1
5,> 10000,Cc1ccc(C(=O)Nc2nc(-c3ccccc3)c(-c3nc(N)c4c5c(sc4n3)CCCC5)s2)cc1

# Species on record: Homo sapiens
# Assay: Selectivity ratio of Ki for human adenosine A2A receptor to Ki for human adenosine A2B receptor
row,Structure (SMILES),Ratio Ki
1,O=C(Nc1nc(-c2ccccc2)c(-c2ccccn2)s1)c1ccco1,0.23

# Biological target: T2, Adenosine receptor A2b (Homo sapiens, UniProt P29275)
# T2 sequence (P29275 whole entry): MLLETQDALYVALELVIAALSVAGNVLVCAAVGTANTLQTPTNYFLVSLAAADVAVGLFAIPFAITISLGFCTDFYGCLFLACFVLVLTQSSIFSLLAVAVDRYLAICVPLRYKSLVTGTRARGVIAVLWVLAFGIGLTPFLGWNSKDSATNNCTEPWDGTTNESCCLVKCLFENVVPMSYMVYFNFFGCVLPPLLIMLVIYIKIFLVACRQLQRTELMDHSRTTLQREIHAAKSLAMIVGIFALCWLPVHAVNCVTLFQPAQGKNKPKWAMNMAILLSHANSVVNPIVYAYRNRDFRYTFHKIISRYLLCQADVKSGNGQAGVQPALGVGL
# Assay: Antagonist activity at human adenosine A2B receptor expressed in CHO cells assessed as inhibition of NECA-stimulated adenylyl cyclase activity
# Assay type: functional, cell-based
# Procedure, shortened: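 Affinity at human A2B receptor taken from inhibition of NECA-stimulated adenylyl cyclase activity. Membranes from stably transfected CHO cells were obtained by a single high-speed spin of the homogenate, resuspended in 50 mM Tris/HCl pH 7.4 and used at once.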
row,Structure (SMILES),Ki [nM]
1,O=C(Nc1nc(-c2ccccc2)c(C(=O)c2cccnc2)s1)c1ccco1,> 10000
2,CN(C)c1nc(N)nc(-c2sc(NC(=O)c3ccccc3)nc2-c2ccccc2)n1,> 10000
3,O=C(Nc1nc(-c2ccccc2)c(-c2ccccn2)s1)c1ccco1,841
4,COc1ccc(C(=O)Nc2nc(-c3ccccc3)c(-c3nc(N)nc(N(C)C)n3)s2)cc1,> 10000
5,COc1ccc(C(=O)Nc2nc(-c3ccccc3)c(C(=O)c3cccnc3)s2)cc1,> 10000

# Next, values leading:
row,Ki [nM],Structure (SMILES)
1,> 10000,Nc1nc(-c2sc(NC(=O)c3ccccc3)nc2-c2ccccc2)nc2sc3c(c12)CCCC3
2,> 10000,Cc1ccc(C(=O)Nc2nc(-c3ccccc3)c(-c3nc(N)c4c(C)c(C)sc4n3)s2)cc1
3,> 10000,COc1ccc(C(=O)Nc2nc(-c3ccccc3)c(-c3nc(N)c4c(C)c(C)sc4n3)s2)cc1
4,> 10000,COc1ccc(C(=O)Nc2nc(-c3ccccc3)c(-c3nc(N)c4c5c(sc4n3)CCCC5)s2)cc1
5,> 10000,Cc1ccc(C(=O)Nc2nc(-c3ccccc3)c(-c3nc(N)c4c5c(sc4n3)CCCC5)s2)cc1

# Biological target: T3, Adenosine receptor A1 (Homo sapiens, UniProt P30542)
# T3 sequence (P30542 whole entry): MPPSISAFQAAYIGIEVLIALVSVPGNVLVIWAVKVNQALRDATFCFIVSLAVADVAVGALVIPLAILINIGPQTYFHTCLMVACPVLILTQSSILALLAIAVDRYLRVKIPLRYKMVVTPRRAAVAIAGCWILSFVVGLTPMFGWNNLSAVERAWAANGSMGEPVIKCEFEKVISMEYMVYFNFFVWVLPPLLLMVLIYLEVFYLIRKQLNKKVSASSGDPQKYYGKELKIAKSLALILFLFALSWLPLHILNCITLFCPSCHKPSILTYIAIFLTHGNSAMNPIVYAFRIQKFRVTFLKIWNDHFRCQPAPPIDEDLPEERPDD
# Assay: Displacement of [3H]CCPA from human adenosine A1 receptor expressed in CHO cells
# Assay type: cell-based
# Procedure, shortened: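 Agonist radioligand competition on membranes from CHO cells stably transfected with human A1 receptor (1000 × g spin to clear debris, crude membranes pelleted at 100,000 × g, stored at -80 °C). Tracer 1 nM [3H]CCPA; non-specific binding defined with 1 mM theophylline. Ki computed from competition curves.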
row,Structure (SMILES),Ki [nM]
1,O=C(Nc1nc(-c2ccccc2)c(C(=O)c2cccnc2)s1)c1ccco1,177
2,CN(C)c1nc(N)nc(-c2sc(NC(=O)c3ccccc3)nc2-c2ccccc2)n1,801
3,O=C(Nc1nc(-c2ccccc2)c(-c2ccccn2)s1)c1ccco1,276
4,COc1ccc(C(=O)Nc2nc(-c3ccccc3)c(-c3nc(N)nc(N(C)C)n3)s2)cc1,10400
5,COc1ccc(C(=O)Nc2nc(-c3ccccc3)c(C(=O)c3cccnc3)s2)cc1,> 10000

# The remaining lines, values ahead:
row,Ki [nM],Structure (SMILES)
1,> 10000,Nc1nc(-c2sc(NC(=O)c3ccccc3)nc2-c2ccccc2)nc2sc3c(c12)CCCC3
2,> 30000,Cc1ccc(C(=O)Nc2nc(-c3ccccc3)c(-c3nc(N)c4c(C)c(C)sc4n3)s2)cc1
3,> 100000,COc1ccc(C(=O)Nc2nc(-c3ccccc3)c(-c3nc(N)c4c(C)c(C)sc4n3)s2)cc1
4,> 10000,COc1ccc(C(=O)Nc2nc(-c3ccccc3)c(-c3nc(N)c4c5c(sc4n3)CCCC5)s2)cc1
5,> 10000,Cc1ccc(C(=O)Nc2nc(-c3ccccc3)c(-c3nc(N)c4c5c(sc4n3)CCCC5)s2)cc1

# Species on record: Homo sapiens
# Assay: Selectivity ratio of Ki for human adenosine A1 receptor to Ki for human adenosine A2B receptor
row,Structure (SMILES),Ratio Ki
1,O=C(Nc1nc(-c2ccccc2)c(-c2ccccn2)s1)c1ccco1,0.33
